≈ marks a conversion by molar mass, not a printed value. Calls of active or inactive are those of the source. The calls are words filed in the database; no cut-off is given here.
Assays:
[1] = tested on: Staphylococcus epidermidis; assay: Ratio of ciprofloxacin MIC to compound MIC for hospital methicillin-resistant Staphylococcus epidermidis 62/04 after 18 hrs by twofold serial microdilution method; type: functional
Procedure, shortened: (§1)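 Ratio of MICs for ciprofloxacin and test agent, each from twofold serial broth microdilution in Mueller-Hinton broth following CLSI guidelines. DMSO stock was diluted in sterile water to 0.125–512 µg/mL, with a final inoculum of 10^5 CFU/mL.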

[2] = tested on: Staphylococcus epidermidis; assay: Inhibition of biofilm formation in Staphylococcus epidermidis 31/04 after 24 hrs using MTT staining by spectrophotometer analysis; type: functional, organism-based; conditions: 31/04, 24 h
[3] = tested on: Staphylococcus epidermidis; assay: Inhibition of biofilm formation in Staphylococcus epidermidis 62/04 after 24 hrs using MTT staining by spectrophotometer analysis; type: functional, organism-based; conditions: 62/04, 24 h
Procedure, shortened: (§2)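 Biofilm was grown for 24 h at 37 °C in TSB with 0.5% glucose from 10^7 CFU/mL inoculum, mixed 1:1 with compound. Final concentrations were 0.125–4 or 0.25–8 µg/ml. Wells were PBS-washed and MTT-stained for 2 h at 37 °C, solubilized in DMSO/glycine buffer and read at 554 nm. IC50 (50% inhibition of biofilm formation) was taken from the dose-response curve; quadruplicates.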

[4] = tested on: CCRF-SB; assay: Cytotoxicity against human CCRF-SB cells after 96 hrs by MTT assay; type: functional
Procedure, shortened: (§3)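 Leukaemia/lymphoma lines seeded at 1×10^5 cells/ml in RPMI-1640 with 10% FCS and penicillin/streptomycin; incubated with serial dilutions at 37°C, 5% CO2; viability by MTT after 96 h; value is concentration reducing proliferation by 50%, with untreated controls undergoing at least three rounds of multiplication.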

[5] = tested on: Staphylococcus aureus; assay: Antimicrobial activity against hospital methicillin-resistant Staphylococcus aureus 79/05 after 18 hrs by twofold serial microdilution method; type: functional; conditions: 79/05, 18 h
Procedure, shortened: (§4)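 Twofold serial microdilution in Mueller-Hinton broth. Compound stock was made in DMSO and diluted in sterile water. Tested range was 0.125–512 µg/mL. Final inoculum was 10^5 CFU/mL. Plates were incubated 18 h at 35 °C. MIC is the lowest concentration preventing visible growth.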

[6] = tested on: Staphylococcus aureus; assay: Ratio of ciprofloxacin MIC to compound MIC for hospital methicillin-resistant Staphylococcus aureus 79/05 after 18 hrs by twofold serial microdilution method; type: functional; procedure, shortened: as §1
[7] = target: T1, Topoisomerase IV (Staphylococcus aureus) (UniProt P0C1U9+P0C1S7); assay: Inhibition of decatenation activity of DNA topoisomerase 4 in hospital methicillin-resistant Staphylococcus aureus 81/05 using kDNA as substrate at 32 ug/ml after 1 hr using ethidium bromide staining by agarose gel electrophoresis; type: protein-complex assay
Procedure, shortened: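 Enzyme was S. aureus topoisomerase IV from a commercial decatenation kit, with kinetoplast DNA as substrate (1 U per 200 ng kDNA) in the supplied buffer. Compound was present at 1, 4 or 32 µg/ml, 30 min at 37 °C. Reactions were stopped with STEB and extracted with chloroform/isoamyl alcohol, then run on 1% agarose in TAE for 1 h at 120 V and stained with ethidium bromide. No-enzyme and DMSO controls were included.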

[8] = target: T1, Topoisomerase IV (Staphylococcus aureus); assay: Inhibition of decatenation activity of DNA topoisomerase 4 in hospital methicillin-resistant Staphylococcus aureus 81/05 using kDNA as substrate at 1 to 4 ug/ml after 1 hr using ethidium bromide staining by agarose gel electrophoresis; type: protein-complex assay
[9] = target: T1, Topoisomerase IV (Staphylococcus aureus); assay: Inhibition of decatenation activity of DNA topoisomerase 4 in hospital methicillin-resistant Staphylococcus aureus 80/05 using kDNA as substrate at 32 ug/ml after 1 hr using ethidium bromide staining by agarose gel electrophoresis; type: protein-complex assay
[10] = target: T1, Topoisomerase IV (Staphylococcus aureus); assay: Inhibition of decatenation activity of DNA topoisomerase 4 in Staphylococcus aureus ATCC 6538 using kDNA as substrate at 1 to 4 ug/ml […] using ethidium bromide staining by agarose gel electrophoresis; type: protein-complex assay
[11] = tested on: CCRF-CEM; assay: Cytotoxicity against human CCRF-CEM cells after 96 hrs by MTT assay; type: functional; procedure, shortened: as §3
[12] = target: T2, DNA topoisomerase 4 (Staphylococcus epidermidis) (UniProt Q5HPI6+Q5HPI5); assay: Inhibition of decatenation activity of DNA topoisomerase 4 in Staphylococcus epidermidis ATCC 12228 using kDNA as substrate at 1 to 4 ug/ml after 1 hr using ethidium bromide staining by agarose gel electrophoresis; type: protein assay
T2 sequence (Q5HPI5 whole entry, looked up): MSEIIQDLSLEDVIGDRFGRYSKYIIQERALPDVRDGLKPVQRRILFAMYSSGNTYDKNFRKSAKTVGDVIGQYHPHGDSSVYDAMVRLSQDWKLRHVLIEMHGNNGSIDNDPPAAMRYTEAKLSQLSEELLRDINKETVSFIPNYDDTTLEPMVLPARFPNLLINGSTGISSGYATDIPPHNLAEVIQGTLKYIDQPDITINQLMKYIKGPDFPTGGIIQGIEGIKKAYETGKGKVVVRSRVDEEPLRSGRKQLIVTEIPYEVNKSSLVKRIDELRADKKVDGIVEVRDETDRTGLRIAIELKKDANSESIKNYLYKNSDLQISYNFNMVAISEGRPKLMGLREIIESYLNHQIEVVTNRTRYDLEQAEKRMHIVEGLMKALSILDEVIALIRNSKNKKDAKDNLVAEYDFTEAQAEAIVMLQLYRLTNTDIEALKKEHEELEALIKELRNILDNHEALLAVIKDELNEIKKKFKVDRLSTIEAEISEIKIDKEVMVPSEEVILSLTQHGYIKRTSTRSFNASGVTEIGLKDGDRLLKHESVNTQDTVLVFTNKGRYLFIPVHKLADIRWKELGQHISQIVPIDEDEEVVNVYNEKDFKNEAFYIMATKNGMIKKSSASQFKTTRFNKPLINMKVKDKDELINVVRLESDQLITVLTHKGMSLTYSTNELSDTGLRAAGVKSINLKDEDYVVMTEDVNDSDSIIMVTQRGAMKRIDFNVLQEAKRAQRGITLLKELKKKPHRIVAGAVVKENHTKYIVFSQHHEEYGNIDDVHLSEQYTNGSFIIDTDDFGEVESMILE
T2 sequence (Q5HPI6 whole entry, looked up): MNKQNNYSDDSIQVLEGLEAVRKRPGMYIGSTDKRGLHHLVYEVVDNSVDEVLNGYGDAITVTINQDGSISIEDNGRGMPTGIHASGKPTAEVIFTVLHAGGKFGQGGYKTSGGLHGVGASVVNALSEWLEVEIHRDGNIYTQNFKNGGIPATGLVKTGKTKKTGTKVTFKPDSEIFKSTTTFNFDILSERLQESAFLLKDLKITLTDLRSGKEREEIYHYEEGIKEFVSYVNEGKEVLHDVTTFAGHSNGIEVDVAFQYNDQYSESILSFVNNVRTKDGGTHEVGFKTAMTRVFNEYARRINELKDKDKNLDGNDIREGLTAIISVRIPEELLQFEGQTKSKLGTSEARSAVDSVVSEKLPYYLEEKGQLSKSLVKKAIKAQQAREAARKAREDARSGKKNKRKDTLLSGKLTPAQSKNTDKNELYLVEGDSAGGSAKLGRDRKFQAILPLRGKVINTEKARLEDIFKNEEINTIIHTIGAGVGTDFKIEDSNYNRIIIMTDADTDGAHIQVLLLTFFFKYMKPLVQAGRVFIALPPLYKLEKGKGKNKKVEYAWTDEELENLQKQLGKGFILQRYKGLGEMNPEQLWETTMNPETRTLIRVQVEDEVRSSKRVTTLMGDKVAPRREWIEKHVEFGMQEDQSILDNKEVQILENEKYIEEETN

[13] = tested on: Staphylococcus epidermidis; assay: Antimicrobial activity against hospital methicillin-resistant Staphylococcus epidermidis 23/04 after 18 hrs by twofold serial microdilution method; type: functional; conditions: 23/04, 18 h; procedure, shortened: as §4
[14] = tested on: Staphylococcus epidermidis; assay: Inhibition of biofilm formation in Staphylococcus epidermidis ATCC 35984 after 24 hrs using MTT staining by spectrophotometer analysis; type: functional, organism-based; conditions: ATCC 35984, 24 h; procedure, shortened: as §2
[15] = target: T2, DNA topoisomerase 4 (Staphylococcus epidermidis); assay: Inhibition of decatenation activity of DNA topoisomerase 4 in hospital methicillin-resistant Staphylococcus epidermidis 23/04 using kDNA as substrate at 1 to 4 ug/ml after 1 hr using ethidium bromide staining by agarose gel electrophoresis; type: protein assay
[16] = tested on: WIL2-NS; assay: Cytotoxicity against human WIL2-NS cells after 96 hrs by MTT assay; type: functional; procedure, shortened: as §3
[17] = target: T1, Topoisomerase IV (Staphylococcus aureus); assay: Inhibition of decatenation activity of DNA topoisomerase 4 in Staphylococcus aureus ATCC 25923 using kDNA as substrate at 32 ug/ml after 1 hr using ethidium bromide staining by agarose gel electrophoresis; type: protein-complex assay
Procedure, shortened: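 Kit-supplied S. aureus topoisomerase IV, 1 U, with 200 ng kDNA in the supplied assay buffer. Reactions ran 30 min at 37 °C with compound at 1, 4 or 32 µg/ml. They were stopped with STEB and extracted with chloroform/isoamyl alcohol (24:1). Products were run on 1% agarose in TAE for 1 h at 120 V and visualised with ethidium bromide under UV. Controls were no-enzyme, no-compound and ±DMSO.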

[18] = tested on: Staphylococcus epidermidis; assay: Inhibition of biofilm formation in Staphylococcus epidermidis […]/[…] after 24 hrs using MTT staining by spectrophotometer analysis; type: functional, organism-based; conditions: 16/04, 24 h
[19] = Cytotoxicity against bovine MDBK cells assessed as cell viability after 48 to 96 hrs by MTT assay; type: cell-based, Bos taurus; conditions: cattle
[20] = target: T2, DNA topoisomerase 4 (Staphylococcus epidermidis); conditions: 16/04, at 32 µg/mL
[21] = target: T2, DNA topoisomerase 4 (Staphylococcus epidermidis); assay: Inhibition of decatenation activity of DNA topoisomerase 4 in hospital methicillin-resistant Staphylococcus epidermidis 23/04 using kDNA as substrate at 32 ug/ml after 1 hr using ethidium bromide staining by agarose gel electrophoresis; type: protein assay
[22] = tested on: Staphylococcus epidermidis; assay: Inhibition of biofilm formation in Staphylococcus epidermidis ATCC 35984 at 4 ug/ml after 24 hrs using MTT staining by spectrophotometer analysis; type: functional; conditions: ATCC 35984, 24 h
Procedure, shortened: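 Methicillin-resistant hospital isolates or ATCC strains of S. epidermidis were grown overnight in tryptone soy broth with 0.5% glucose. Inoculum of 10^7 CFU/mL was mixed 1:1 with compound in TSB-glucose and incubated 24 h at 37 °C. Non-adherent cells were washed off with PBS, and wells were stained with MTT (0.5% in PBS) for 2 h at 37 °C. Stain was solubilized in DMSO/glycine buffer and read at A554. Inhibition is relative to drug-free control; quadruplicates.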

[23] = target: T2, DNA topoisomerase 4 (Staphylococcus epidermidis); assay: Inhibition of decatenation activity of DNA topoisomerase 4 in hospital methicillin-resistant Staphylococcus epidermidis 151/04 using kDNA as substrate at 1 to 4 ug/ml after 1 hr using ethidium bromide staining by agarose gel electrophoresis; type: protein assay

SMILES	Ratio [1]	IC50 [2]	IC50 [3]	CC50 [4]	MIC [5]	Ratio [6]	inhibition [7]	inhibition [8]	inhibition [9]	inhibition [10]	CC50 [11]	inhibition [12]	MIC [13]	IC50 [14]	inhibition [15]	CC50 [16]	inhibition [17]	IC50 [18]	CC50 [19]	inhibition [20]	other results
FC(F)(F)c1cccc(NC(=S)Nc2cccc(Br)c2)c1	128	3.76 µg/mL (≈ 10 µM)	1.98 µg/mL (≈ 5.28 µM)	9 µM	0.5 µg/mL (≈ 1.33 µM)	128	Active	Active	Active	Active	9.3 µM	Active	2 µg/mL (≈ 5.33 µM)	3.84 µg/mL (≈ 10.2 µM)	Active	9.9 µM	Active	3.91 µg/mL (≈ 10.4 µM)	10 µM	Active	inhibition [21]: Active; inhibition at 4 µg/mL [22]: 46.8%; inhibition [23]: Active
FC(F)(F)c1cccc(NC(S)=NCc2ccccc2)c1	128				16 µg/mL (≈ 51.6 µM)	128							16 µg/mL (≈ 51.6 µM)						40 µM		
FC(F)(F)c1cccc(NC(S)=Nc2ccc(Cl)c(Cl)c2)c1	128			8.8 µM	2 µg/mL (≈ 5.48 µM)	128					8 µM		1 µg/mL (≈ 2.74 µM)			8 µM					
FC(F)(F)c1cccc(NC(=S)Nc2ccc(Cl)cc2)c1	128			11 µM	16 µg/mL (≈ 48.4 µM)	128					12 µM		16 µg/mL (≈ 48.4 µM)			13 µM			17 µM		
Fc1ccc(NC(=S)Nc2cccc(C(F)(F)F)c2)cc1Cl	128	1.18 µg/mL (≈ 3.38 µM)	0.97 µg/mL (≈ 2.78 µM)	9.5 µM	1 µg/mL (≈ 2.87 µM)	128	Active	Active	Active	Active	7 µM	Active	1 µg/mL (≈ 2.87 µM)	1.37 µg/mL (≈ 3.93 µM)	Active	9 µM	Active	1.35 µg/mL (≈ 3.87 µM)	11 µM	Active	inhibition [21]: Active; inhibition at 4 µg/mL [22]: 84%; inhibition [23]: Active
Fc1cccc(NC(=S)Nc2cccc(C(F)(F)F)c2)c1	128				8 µg/mL (≈ 25.5 µM)	128							8 µg/mL (≈ 25.5 µM)						10 µM		
FC(F)(F)c1cccc(NC(=S)NCCc2ccccc2)c1	128				16 µg/mL (≈ 49.3 µM)	128							8 µg/mL (≈ 24.7 µM)						48 µM		
O=C(O)c1cn(C2CC2)c2cc(N3CCNCC3)c(F)cc2c1=O [CIPROFLOXACIN]		22.1 µg/mL (≈ 66.8 µM)	4.81 µg/mL (≈ 14.5 µM)		64 µg/mL (≈ 193 µM)		Active	Active	Active	Active		Active	2 µg/mL (≈ 6.04 µM)	11.6 µg/mL (≈ 35 µM)	Active		Active	6.81 µg/mL (≈ 20.6 µM)		Active	inhibition [21]: Active; inhibition at 4 µg/mL [22]: 45.4%; inhibition [23]: Active

Source: ChEMBL document CHEMBL3616436, “Synthesis, cytotoxicity and antimicrobial activity of thiourea derivatives incorporating 3-(trifluoromethyl)phenyl moiety” (Eur J Med Chem, 2015)
